This is a sample that favours compounds with a hit; in the whole collection about 1.8% have one here.
UHRF1 MBD2 ctr – human UHRF1 methylated DNA binding inhibitors. UHRF1 binding to methylated oligo, TR-FRET. inhibition, % at 4.4 µM. Q96T88. 370,000 tested, 0.75% active; in the data active means inhibition above about 21%;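 further: UHRF1 SRA domain binding a hemimethylated CpG hairpin DNA probe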
TDP2 absorb – TDP2 (human) inhibition, absorbance primary screen. recombinant TDP2, T5PNP hydrolysis, p-nitrophenol absorbance 415 nm. inhibition, % at 12.8 µM. 370,000 tested, 0.34% active. AID 720702;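 active means inhibition above the mean of all tested compounds plus 3 SD, set per campaign, cut at about 25% in these data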
Target sequence (O95551 whole entry, looked up): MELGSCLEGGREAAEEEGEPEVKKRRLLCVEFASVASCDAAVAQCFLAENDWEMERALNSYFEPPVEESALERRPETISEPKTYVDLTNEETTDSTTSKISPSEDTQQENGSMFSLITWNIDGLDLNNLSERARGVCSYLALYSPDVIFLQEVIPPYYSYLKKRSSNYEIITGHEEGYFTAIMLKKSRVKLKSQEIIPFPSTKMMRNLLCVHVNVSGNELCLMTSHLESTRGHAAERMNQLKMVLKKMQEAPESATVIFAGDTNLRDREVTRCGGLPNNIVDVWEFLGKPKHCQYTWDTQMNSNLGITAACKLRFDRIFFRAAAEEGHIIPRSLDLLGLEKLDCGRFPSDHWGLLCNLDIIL
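Test system: human TDP2 enzyme; Input: 120 nM TDP2 per well; Buffer or medium: Mg2+-containing Tris-HCl buffer, pH 7.5; Reagent: 5 mM T5PNP; Dosing: 12.8 µM single point, 1% DMSO; Incubation: reaction 2 h, 37 °C; Detection: p-Nitrophenol epi absorbance; Read-out: % inhibition relative to enzyme-containing and enzyme-free wells; Replicates: single well per compound.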
MBD2 DNA inh – blocks human MBD2 binding to methylated DNA; Q9UBB5; TR-FRET, MBD2 binding to methylated oligonucleotide; inhibition, % at 4.4 µM; 370,000 tested, 0.31% active; in the data active means inhibition above about 13%
NSD2 HMT inh – inhibitors of human histone methyltransferase NSD2; inhibition, % at 12.5 µM; 310,000 tested, 0.54% active; O96028; NSD2 peptide methylation, AlphaScreen, 120 min; in the data active means inhibition above about 50%
CASP6 VEID inh – inhibitors of human caspase-6 | P55212 | purified caspase-6, Z-VEID-R110 cleavage fluorescence | inhibition, % at 12.5 µM | 350,000 tested, 0.53% active | AID 686996;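 active means mean inhibition across replicates at least about 35%, with every replicate also reaching that limit, limit read from the data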
Target sequence (P55212 24-179 limits assumed): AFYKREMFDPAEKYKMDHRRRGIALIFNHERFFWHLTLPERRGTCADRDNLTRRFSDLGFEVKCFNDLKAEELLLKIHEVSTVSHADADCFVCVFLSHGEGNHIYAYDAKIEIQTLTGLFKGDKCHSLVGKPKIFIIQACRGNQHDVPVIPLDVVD
Target sequence (P55212 194-293 limits assumed): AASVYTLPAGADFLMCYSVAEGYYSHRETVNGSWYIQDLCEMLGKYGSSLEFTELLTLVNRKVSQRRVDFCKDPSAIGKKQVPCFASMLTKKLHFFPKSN
LEDGF integ inh – blocks HIV-1 LEDGF/p75-dependent DNA integration; TR-FRET IN-LEDGF/p75 DNA integration, Eu/Cy5; inhibition, % at 3.7 µM; 370,000 tested, 0.64% active;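 active means inhibition above the screen-wide mean plus 3 SD, cut at about 13% in these data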;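 further: signal is the Cy5 over europium emission ratio at 671 and 618 nm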
Numbers stand for hits; – = inactive; · = no result shown.

SMILES	UHRF1 MBD2 ctr	TDP2 absorb	MBD2 DNA inh	NSD2 HMT inh	CASP6 VEID inh	LEDGF integ inh
CCC(=O)Nc1nnc(S(=O)(=O)N(C)Cc2ccco2)s1	21.2	–	–	·	–	–
Cc1cc(C)n2nc(C(=O)Nc3ccc4c(c3)OCO4)nc2n1	–	–	–	–	·	–
Cc1ccccc1/C=N/Nc1ccnc2cc(Cl)ccc12	–	–	–	–	–	–
CCN(CC)c1ccc(NS(=O)(=O)c2ccc(-c3ccc(=O)[nH]n3)o2)c(C)c1	–	–	–	–	–	14.8
CCn1nc([N+](=O)[O-])c(C(C#N)c2nc3cc(C(F)(F)F)ccc3s2)c(Cl)c1=O (stereo not drawn)	–	–	–	54	·	–
O=[n+]1cc(-c2ccccc2)n([O-])c2c1CCC2	20.9	–	–	–	·	–
COCC(=O)Nc1ccc2c(c1)[C@H]1C[C@H](CC(=O)NCc3cccnc3)O[C@@H](CO)[C@H]1O2	·	·	·	·	–	·
COc1ccc(S(=O)(=O)N2CCCCN3[C@H](CO)[C@H](c4ccc(-c5cccnc5)cc4)[C@H]3C2)cc1	·	·	·	·	–	·
Cc1cccc(N2CCN(C(=O)C3CCN(S(=O)(=O)N4CCOCC4)CC3)CC2C)c1 (stereo not drawn)	74	–	–	–	–	–
O=C(Cn1c(=O)n(Cc2ccco2)c(=O)c2c3c(sc21)CCCC3)Nc1ccccc1	–	–	–	–	·	–
CC(=O)NC1=C(NC2CCS(=O)(=O)C2)C(=O)c2ccccc2C1=O (stereo not drawn)	–	–	–	69.2	·	–
Cc1[nH]c2ccccc2c1/C=N/NC(=O)c1cccc(F)c1	–	–	–	–	–	–
O=C(NCc1ccccc1Cl)c1ccc2nc[nH]c2c1	–	–	–	–	39	–
C[C@@H]1CN([C@H](C)CO)C(=O)c2cc(N(C)C)ccc2O[C@H]1CN(C)C	·	·	·	·	–	·
O=C(CC1CC1)Nc1ccc2c(c1)[C@H]1C[C@H](CC(=O)NC3CCCCC3)O[C@@H](CO)[C@H]1O2	·	·	·	·	–	·
CC1CCN(S(=O)(=O)c2ccc3c(c2)N(CC(=O)NCc2cccnc2)C(=O)CS3)CC1	22.0	–	–	–	–	–
Cc1cc(NC(=O)CSc2ccc(-c3ccc4c(c3)OCO4)nn2)no1	–	–	–	–	–	–
CCOc1ccc(NC(=O)CN(C)C(=O)c2ccccc2OCc2cccc(C)c2)cc1OCC	–	–	–	–	–	–
Cc1cccc(Nc2nc(-c3sc(C)nc3C)cs2)c1	25	–	–	–	–	–
C/C(=N\NC(=O)c1ccccc1O)c1ccc(NC(=O)Cc2ccccc2)cc1	–	–	–	–	36	–
CCOc1ccc(NC(=O)CN(C)C(=O)c2csc3c2CCCC3)cc1OCC	–	–	–	–	–	–
C=CCOc1cccn2c(N(C=O)Cc3ccccc3)c(CC)nc12	–	–	–	–	36.8	–
O=C1CN(C(=O)CSc2nc3cc(Cl)ccc3c(=O)n2Cc2ccccc2)c2ccccc2N1	–	–	–	–	–	–
CC(C)NC(=O)Nc1ccc2c(c1)C(=O)N([C@H](C)CO)C[C@H](C)[C@@H](CN(C)Cc1ccc(-c3ccccc3)cc1)O2	·	·	·	·	–	·
COc1ccc(-c2ccc(C(=O)NCC3CC3)c3occc23)c(C)c1	–	–	–	–	–	–
SMILES	UHRF1 MBD2 ctr	TDP2 absorb	MBD2 DNA inh	NSD2 HMT inh	CASP6 VEID inh	LEDGF integ inh
CC(C)N=C(Nc1ccccc1)c1cccnc1	–	–	–	–	·	–
Cc1ccc(NC2=C([N+](=O)[O-])CS(=O)(=O)C2)cc1	–	–	–	–	·	–
CCCc1cc(-c2n[nH]c(C(=O)OCC)c2-c2cscn2)c(O)cc1O	–	–	–	–	45	–
COc1ccc(-c2nn(-c3ccccc3)cc2C(=O)Nc2cccc(C(=O)O)c2)cc1[N+](=O)[O-]	–	–	–	–	67	–
CCOc1ccc(CCNC(=O)CCS(=O)(=O)c2ccc(OC)cc2)cc1OCC	–	–	–	–	38	–
O=C(CC1CCCC1)NNC(=O)c1ccccc1O	36	–	–	–	–	–
COc1ccc(S(N)(=O)=O)cc1C(N)=O	22	–	–	–	–	–
C/C(=N\NC(=O)c1ccccc1)c1ccc(NC(=O)c2cccs2)cc1	–	–	–	–	–	–
CO[C@@H]1CN(C)C(=O)c2cc(NC(=O)c3ccccc3)ccc2OC[C@H](C)NC[C@@H]1C	·	·	·	·	–	·
O=C(NC1CCCC1)c1n[nH]c2ccccc12	45	–	–	–	–	–
N#C/C(=C/c1ccc(N2CCCCC2)o1)C(=O)Nc1ccc(Cl)cc1	54	–	–	–	·	–
Cc1ccc([N+](=O)[O-])cc1NC(=O)c1cccnc1	39	–	–	–	–	–
CN(C)CCCOc1ccc2c(c1)Sc1ccccc1CC2=O	–	–	–	–	·	–
COCCNc1nc(-c2ccc(OC)cc2)c(-c2ccc(OC)cc2)s1	–	–	–	–	92	–
COCC(=O)Nc1ccc2c(c1)OC[C@@H](C)N(Cc1ccncc1)C[C@@H](C)[C@@H](OC)CN(C)C2=O	·	·	·	·	–	·
C[C@@H]1CN([C@@H](C)CO)C(=O)Cc2cc(N(C)C)ccc2O[C@@H]1CN(C)Cc1ccccc1	·	·	·	·	35	·
O=C(CCS(=O)(=O)c1ccc(Br)cc1)Nc1cc(F)ccc1F	–	–	–	–	59	–
CCOC(=O)c1[nH]c(C)c(C(=O)OC)c1C	–	–	–	–	–	–
COc1cc(NC(=O)c2csc(N)n2)cc(C(=O)Nc2cccc(C(F)(F)F)c2)c1	–	–	–	·	–	–
CCN(CC)C1CCN(Cc2c(C(=O)N3CCCCCCC3)nc3ccc(Cl)cn23)C1 (stereo not drawn)	–	–	–	–	64.3	–
Cc1ccc(Cl)cc1N1CCN(S(=O)(=O)c2ccc3c(c2)NC(=O)C(C)C(=O)N3)CC1 (stereo not drawn)	96	–	–	·	–	–
CC(=O)Nc1ccc(C(=O)OCC(=O)N2CCCC2=O)cc1	–	–	–	–	–	–
COCCOC(=O)c1[nH]c2c(c1C)C(=O)CC(c1ccco1)C2 (stereo not drawn)	33	–	–	·	50	16
CC(C)CC#Cc1cnc2c(c1)C(=O)N([C@H](C)CO)C[C@H](C)[C@H](CN(C)Cc1ccc3c(c1)OCO3)O2	·	·	·	·	–	·
Nc1ccc2c(c1)C(=O)Cc1ccccc1S2	49	–	–	–	–	–
SMILES	UHRF1 MBD2 ctr	TDP2 absorb	MBD2 DNA inh	NSD2 HMT inh	CASP6 VEID inh	LEDGF integ inh
CCc1nc(N2[C@H](C#N)[C@H](c3ccccc3-c3ccccc3F)[C@@H]2CO)sc1C	·	·	·	·	–	·
OCCNc1ncnc2c1ncn2[C@H]1CN(Cc2cccs2)C[C@@H](CO)O1	25.8	–	–	–	–	–
O=C(CSc1ccc(Cl)cc1)Nc1cccc(-c2nc3ncccc3o2)c1	–	–	–	–	·	–
Cc1cc(NC(=O)CCC(=O)N(C(C(=O)NC(C)(C)C)c2ccccc2Cl)C(C)(C)C)no1 (stereo not drawn)	25	–	–	–	–	–
O=C(c1ccc(CNS(=O)(=O)c2ccccc2)cc1)N1CCN(c2ccccn2)CC1	23	–	–	–	·	–
COCc1cc(=O)n2[nH]c(-c3ccsc3-n3c(C)ccc3C)cc2n1	72.2	–	36.5	–	·	81.0
CC=Cc1ccc2n(c1=O)C[C@@H]1[C@@H](CO)[C@H](C(=O)NCc3cc(F)cc(F)c3)[C@H]2N1S(C)(=O)=O (mixture of isomers)	·	·	·	·	–	·

Compound activity: PubChem BioAssay, several laboratories
